ChEMBL document CHEMBL1137753, “Insecticidal heterolignans--tubuline polymerization inhibitors with activity against chewing pests” (Bioorg Med Chem, 2009)
Calls of active or inactive are those of the source. Unless noted, the calls are words filed in the database; no cut-off is given here.

What was measured:
Bos taurus = organism: Bos taurus; experiment: Inhibition of bovine tubulin polymerization
Summary of the method: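 Tubulin (>99% pure, 300 µg/sample) was suspended at 4 °C in G-PEM buffer (80 mM PIPES, 2 mM MgCl2, 0.5 mM EGTA, 1.0 mM GTP, pH 6.9) plus 5% glycerol, with or without compound. Colchicine and taxol served as standards. Polymerization at 37 °C was followed as absorbance at 340 nm every 1 min for up to 60 min.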

Sf9 [1] = experiment: Cytotoxicity against Spodoptera frugiperda Sf9 cells assessed as chromatin condensation at >10 ppm after 48 hrs by fluorescence microscopy; assay type: functional, cell-based
Summary of the method: (§1)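 Sf9 cells seeded in 8-well slide chambers the day before, then exposed to compound for 48 h. After two PBS washes, cells were fixed in ice-cold methanol for 10 min on ice, given two short acetone washes, rehydrated in PBS and stained with Dapi (2 µM) for 30 min. Chromatin condensation/fragmentation scored by fluorescence microscopy with a x40 objective.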

CHO [2] = experiment: Cytotoxicity against CHO cells assessed as chromatin condensation after 24 hrs by fluorescence microscopy; assay type: cell-based, Cricetulus griseus; conditions: chinese hamster
CHO [3] = experiment: Cytotoxicity against CHO cells assessed as chromatin condensation after 48 hrs by fluorescence microscopy; assay type: cell-based, Cricetulus griseus; conditions: chinese hamster
Summary of the method: (§2)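 Sf9 or CHO cells were seeded in chamber slides the day before treatment and exposed to compound for 48 h. They were then PBS-washed, fixed in ice-cold methanol for 10 min on ice, and rinsed with acetone. After rehydration in PBS, cells were stained with 2 µM DAPI for 30 min. Nuclei were examined by fluorescence microscopy (×40) for chromatin condensation or fragmentation.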

Phaedon cochleariae [4] = experiment: Insecticidal activity against Phaedon cochleariae larvae in disk of Chinese cabbage leaf at 100 g/ha treated as spray; assay type: functional, organism-based
Summary of the method: (§3)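 This was sprayed on Chinese cabbage leaf disks. Once dry, disks were infested with mustard beetle larvae and mortality was scored after a set time. "+" denotes ≥80% larvae killed; n.a. denotes none killed.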

Spodoptera frugiperda [5] = experiment: Insecticidal activity against Spodoptera frugiperda larvae in disk of maize leaf at 500 g/ha treated as spray; assay type: functional, organism-based
Summary of the method: (§4)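 The same acetone/DMF/emulsifier formulation, diluted in emulsifier-containing water, was sprayed onto maize leaf disks. Dried disks were infested with fall armyworm larvae and mortality was assessed after a set time. "+" denotes ≥80% larvae killed; n.a. denotes no larvae killed.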

Sf9 [6] = experiment: Cytotoxicity against Spodoptera frugiperda Sf9 cells assessed as chromatin condensation at 0.14 ppm after 48 hrs by fluorescence microscopy; assay type: functional, cell-based; summary of the method: as §1
Phaedon cochleariae [7] = experiment: Insecticidal activity against Phaedon cochleariae larvae in disk of Chinese cabbage leaf treated as spray; assay type: functional, organism-based
Spodoptera frugiperda [8] = experiment: Insecticidal activity against Spodoptera frugiperda larvae in disk of maize leaf at 4 g/ha treated as spray; assay type: functional, organism-based; summary of the method: as §4
Phaedon cochleariae [9] = experiment: Insecticidal activity against Phaedon cochleariae larvae in disk of Chinese cabbage leaf at 500 g/ha treated as spray; assay type: functional, organism-based; summary of the method: as §3
Sf9 [10] = experiment: Cytotoxicity against Spodoptera frugiperda Sf9 cells assessed as chromatin condensation at 1 ppm after 48 hrs by fluorescence microscopy; assay type: functional, cell-based; summary of the method: as §2
Phaedon cochleariae [11] = experiment: Insecticidal activity against Phaedon cochleariae larvae in disk of Chinese cabbage leaf at 20 g/ha treated as spray; assay type: functional, organism-based; summary of the method: as §3
Spodoptera frugiperda [12] = experiment: Insecticidal activity against Spodoptera frugiperda larvae in disk of maize leaf treated as spray; assay type: functional, organism-based
Sf9 [13] = experiment: Cytotoxicity against Spodoptera frugiperda Sf9 cells assessed as chromatin condensation at 3 ppm after 48 hrs by fluorescence microscopy; assay type: functional, cell-based; summary of the method: as §2
Spodoptera frugiperda [14] = experiment: Insecticidal activity against Spodoptera frugiperda larvae in disk of maize leaf at 20 g/ha treated as spray; assay type: functional, organism-based
Summary of the method: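 Maize leaf disks (Zea mays) were sprayed, allowed to dry, then populated with S. frugiperda larvae. Mortality was scored after the desired time; '+' means at least 80% of larvae killed, 'n.a.' means none killed.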

Sf9 [15] = experiment: Cytotoxicity against Spodoptera frugiperda Sf9 cells assessed as chromatin condensation at 10 ppm after 48 hrs by fluorescence microscopy; assay type: functional, cell-based; summary of the method: as §2
Spodoptera frugiperda [16] = experiment: Insecticidal activity against Spodoptera frugiperda larvae in disk of maize leaf at 100 g/ha treated as spray; assay type: functional, organism-based; summary of the method: as §4
Phaedon cochleariae [17] = experiment: Insecticidal activity against Phaedon cochleariae larvae in disk of Chinese cabbage leaf at 4 g/ha treated as spray; assay type: functional, organism-based; summary of the method: as §3

CC(=O)O[C@H]1C(=O)[C@@]2(C)[C@H]([C@H](OC(=O)c3ccccc3)[C@]3(O)C[C@H](OC(=O)[C@H](O)[C@@H](NC(=O)c4ccccc4)c4ccccc4)C(C)=C1C3(C)C)[C@]1(OC(C)=O)CO[C@@H]1C[C@@H]2O
inhibition (Bos taurus): inactive

COc1cc(OC)cc([C@@H]2C3=C(COC3=O)Nc3cc(OC)ccc32)c1
Activity (Sf9 [1]): Active | Activity (CHO [2]): Toxic | Activity (CHO [3]): Toxic

O=C1OCC2=C1C(c1cncc(-c3ccc(F)cc3)c1)c1cc3c(cc1N2)OCO3 (stereo unspecified)
Activity (Phaedon cochleariae [4]): Active | Activity (Spodoptera frugiperda [5]): Active

COc1cc(OC)cc(C2C3=C(COC3=O)Nc3cc(OC)cc(OC)c32)c1 (stereo unspecified)
Activity (Phaedon cochleariae [4]): Active | Activity (Spodoptera frugiperda [5]): Active

COc1cc(OC)cc([C@H]2C3=C(COC3=O)Nc3cc(OC)ccc32)c1
Activity (Sf9 [6]): Active

N#Cc1cccc(C2C3=C(COC3=O)Nc3cc4c(cc32)OCO4)c1 (stereo unspecified)
Activity (Phaedon cochleariae [7]): inactive | Activity (Spodoptera frugiperda [5]): Active

CCOc1ccc2c(c1)NC1=C(C(=O)OC1)C2c1cc(OC)cc(OC)c1 (stereo unspecified)
Activity (CHO [2]): Toxic | Activity (Spodoptera frugiperda [8]): Active | Activity (Phaedon cochleariae [9]): Active | Activity (CHO [3]): Toxic | Activity (Sf9 [6]): Active

COc1cc(OC)cc(C2C3=C(COC3=O)Nc3cc(OC)c(OC)cc32)c1 (stereo unspecified)
Activity (CHO [2]): Toxic | Activity (Phaedon cochleariae [9]): Active | Activity (CHO [3]): Toxic | Activity (Spodoptera frugiperda [5]): Active | Activity (Sf9 [10]): Active

COc1cc(OC)cc(C2C3=C(COC3=O)Nc3c2ccc(OC)c3OC)c1 (stereo unspecified)
Activity (CHO [2]): Toxic | Activity (Spodoptera frugiperda [8]): Active | Activity (Phaedon cochleariae [11]): Active | Activity (CHO [3]): Toxic | Activity (Sf9 [6]): Active | inhibition (Bos taurus): Active

COc1cc2c(c(OC)c1OC)-c1ccc(OC)c(=O)cc1[C@@H](NC(C)=O)CC2 [COLCHICINE]
Activity (CHO [2]): Toxic | Activity (CHO [3]): Toxic | Activity (Sf9 [6]): Active | inhibition (Bos taurus): Active

COc1cc(C2C3=C(COC3=O)Nc3cc4c(cc32)OCO4)cc(OC)c1OC (stereo unspecified)
Activity (Spodoptera frugiperda [12]): inactive | Activity (Phaedon cochleariae [11]): Active

COc1ccc(C2C3=C(COC3=O)Nc3cc4c(cc32)OCO4)cc1OC (stereo unspecified)
Activity (Sf9 [13]): Active | Activity (Spodoptera frugiperda [12]): inactive | Activity (CHO [2]): Toxic | Activity (CHO [3]): Toxic | Activity (Phaedon cochleariae [7]): inactive

COc1ccc2c(c1)OC1=C(C(=O)OC1)C2c1cc(Cl)cc(Cl)c1 (stereo unspecified)
Activity (Phaedon cochleariae [7]): inactive | Activity (Spodoptera frugiperda [5]): Active

COc1ccc2c(c1)NC1=C(C(=O)OC1)C2c1cc(OC)c(OC)c(OC)c1 (stereo unspecified)
Activity (Spodoptera frugiperda [14]): Active | Activity (Phaedon cochleariae [9]): Active

O=C1OCC2=C1C(c1cc(Br)cs1)c1cc3c(cc1N2)OCO3 (stereo unspecified)
Activity (Phaedon cochleariae [7]): inactive | Activity (Spodoptera frugiperda [5]): Active

O=C1OCC2=C1C(c1ccccc1Cl)c1cc3c(cc1N2)OCO3 (stereo unspecified)
Activity (Spodoptera frugiperda [12]): inactive | Activity (CHO [2]): Toxic | Activity (Sf9 [15]): Active | Activity (CHO [3]): Toxic | Activity (Phaedon cochleariae [7]): inactive

COc1cc(OC)cc(C2C3=C(COC3=O)Nc3ccc(OC)cc32)c1 (stereo unspecified)
Activity (Phaedon cochleariae [11]): Active | Activity (Spodoptera frugiperda [16]): Active

COc1ccc(C2C3=C(COC3=O)Nc3cc4c(cc32)OCO4)cn1 (stereo unspecified)
Activity (Phaedon cochleariae [9]): Active | Activity (Spodoptera frugiperda [5]): Active

COc1cc(OC)cc(C2C3=C(COC3=O)Nc3cc(OC(C)C)ccc32)c1 (stereo unspecified)
Activity (Sf9 [13]): Active | Activity (CHO [2]): Toxic | Activity (CHO [3]): Toxic | Activity (Phaedon cochleariae [7]): inactive | Activity (Spodoptera frugiperda [5]): Active

COc1cc(OC)cc(C2C3=C(CC(C)OC3=O)Nc3cc4c(cc32)OCO4)c1 (stereo unspecified)
Activity (Phaedon cochleariae [9]): Active | Activity (Spodoptera frugiperda [5]): Active

COc1cc(C2C3=C(COC3=O)Nc3cc4c(cc32)OCO4)ccc1Cl (stereo unspecified)
Activity (Phaedon cochleariae [9]): Active | Activity (Spodoptera frugiperda [5]): Active

O=C1CCC2=C1C(c1cccc(Cl)c1)c1cc3c(cc1N2)OCO3 (stereo unspecified)
Activity (Sf9 [13]): Active | Activity (Spodoptera frugiperda [12]): inactive | Activity (CHO [2]): Toxic | Activity (CHO [3]): Toxic | Activity (Phaedon cochleariae [7]): inactive

O=C1OCC2=C1C(c1cc(F)c(F)c(F)c1)c1cc3c(cc1N2)OCO3 (stereo unspecified)
Activity (Phaedon cochleariae [7]): inactive | Activity (Spodoptera frugiperda [5]): Active

COc1cc(OC)cc(C2C3=C(COC3=O)Nc3cc4c(cc32)OCO4)c1 (stereo unspecified)
Activity (Spodoptera frugiperda [14]): Active | Activity (Phaedon cochleariae [11]): Active

CN1OC(C)(C)C2=C(C1=O)C(c1cccc(Cl)c1)c1cc3c(cc1N2)OCO3 (stereo unspecified)
Activity (Phaedon cochleariae [7]): inactive | Activity (Spodoptera frugiperda [5]): Active

COc1ccc2c(c1)C(c1cc(OC)c(OC)c(OC)c1)C1=C(COC1=O)N2 (stereo unspecified)
Activity (Spodoptera frugiperda [12]): inactive | Activity (Phaedon cochleariae [11]): Active

COc1cc(OC)cc(C2C3=C(COC3=O)Nc3cc(OC)c(C)cc32)c1 (stereo unspecified)
Activity (Phaedon cochleariae [11]): Active | Activity (Spodoptera frugiperda [5]): Active

COc1cc(OC)cc(C2C3=C(COC3=O)Nc3cc(OC)ccc32)c1 (stereo unspecified)
Activity (Spodoptera frugiperda [8]): Active | Activity (Phaedon cochleariae [11]): Active

O=C1OCC2=C1C(c1cc(C(F)(F)F)cc(Cl)c1F)c1cc3c(cc1N2)OCO3 (stereo unspecified)
Activity (Phaedon cochleariae [11]): Active | Activity (Spodoptera frugiperda [16]): Active

COc1cc(OC)cc(C2C3=C(COC3=O)Nc3c(OC)cc(OC)cc32)c1 (stereo unspecified)
Activity (Phaedon cochleariae [17]): Active | Activity (Spodoptera frugiperda [5]): Active

O=C1OCC2=C1C(c1cc(Br)c3c(c1)OCO3)c1cc3c(cc1N2)OCO3 (stereo unspecified)
Activity (Phaedon cochleariae [4]): Active | Activity (Spodoptera frugiperda [5]): Active

COc1ccc2c(c1OC)OC1=C(C(=O)OC1)C2c1cc(Cl)cc(Cl)c1 (stereo unspecified)
Activity (Phaedon cochleariae [7]): inactive | Activity (Spodoptera frugiperda [5]): Active

COc1cc(OC)cc(C2C3=C(Nc4cc5c(cc42)OCO5)C(C)OC3=O)c1 (stereo unspecified)
Activity (Phaedon cochleariae [4]): Active | Activity (Spodoptera frugiperda [5]): Active

COc1cc(OC)cc(C2C3=C(COC3=O)Nc3c(OC)cc(C)cc32)c1 (stereo unspecified)
Activity (Phaedon cochleariae [11]): Active | Activity (Spodoptera frugiperda [5]): Active

CCN1C2=C(C(=O)OC2)C(c2cc(OC)cc(OC)c2)c2cc3c(cc21)OCO3 (stereo unspecified)
Activity (CHO [2]): Toxic | Activity (Phaedon cochleariae [9]): Active | Activity (CHO [3]): Toxic | Activity (Spodoptera frugiperda [5]): Active | Activity (Sf9 [10]): Active
